Source: ChEMBL document CHEMBL2380272, “Biological evaluation of bisbenzaldehydes against four Mycobacterium species” (Eur J Med Chem, 2013)
In brackets after ≈: the same amount, converted by molar mass.

What was measured:
[1] = Antimycobacterial activity against Mycobacterium avium subsp. avium ATCC 15769 assessed as growth inhibition after 6 days by luciferase reporter gene assay; type: functional; settings: ATCC 15769, 144 h
Procedure, shortened: (§1)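 Mycobacteria carrying the pSMT1 luciferase reporter plasmid. Compounds came from 10 mM DMSO stocks and were serially diluted in 7H9 + 10% FCS. Thawed bacteria were filtered, recovered 1 h at 37 °C, then added at 50 000 RLU/mL. After 6 days of culture, light was read for 10 s after adding 1% n-decanal. Triplicates were run, and MIC50 was the concentration giving 50% growth inhibition.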

[2] = Cytotoxicity against human HepG2/C3A cells assessed as cell viability at 60 uM after 24 hrs by neutral red uptake assay relative to control; type: cell-based; settings: read-out: Activity
Procedure, shortened: (§2)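 C3A cells grown in DMEM + 10% FCS, 40 000 cells/well, recovered overnight at 37 °C, 5% CO2. Exposed 24 h to serial dilutions in DMEM + 10% FCS from 18 mM DMSO stocks, DMSO limited to 1%. Neutral red added for 3 h, cells washed, dye extracted with ethanol/acetic acid (50%/1%), OD read at 540 nm with 620 nm reference. Viability expressed as % of untreated cells.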

[3] = system: Mycobacterium tuberculosis; assay: Antimycobacterial activity against Mycobacterium tuberculosis H37Rv infected in mouse J774.A1 cells at 1 MOI assessed as intracellular bacterial growth inhibition at 0.1 uM after 1 hr by luciferase reporter gene assay relative to control; type: functional; settings: J774.A1, 1 h, read-out: GI
[4] = Cytotoxicity against human HepG2/C3A cells assessed as cell viability at 120 uM after 24 hrs by neutral red uptake assay relative to control; type: cell-based; settings: read-out: Activity; procedure, shortened: as §2
[5] = system: Mycobacterium avium subsp. paratuberculosis; assay: Antimycobacterial activity against Mycobacterium avium subsp. paratuberculosis ATCC 19698 assessed as growth inhibition after 6 days by luciferase reporter gene assay; type: functional; settings: ATCC 19698, 144 h; procedure, shortened: as §1
[6] = Cytotoxicity against human HepG2/C3A cells assessed as cell viability at 180 uM after 24 hrs by neutral red uptake assay relative to control; type: cell-based; settings: read-out: Activity; procedure, shortened: as §2
[7] = system: Salmonella typhimurium; assay: Genotoxicity in recombinant Salmonella typhimurium TA104 expressing Vibrio fisheri luxabcd genes under transcriptional control of recN2-4 promoter assessed as concentration required to cause DNA damage measured every 5 mins for 4 hrs by vitotox assay in absence of S9 fraction; type: toxicity, organism-based; settings: salmonella enterica subsp. enterica serovar typhimurium
Procedure, shortened: (§3)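 VITOTOX genox strain TA104 recN2-4 (recN promoter driving lux). Grown 16 h at 36 °C in poor LB, diluted 125-fold and shaken 1 h, then diluted 10-fold; rat aroclor S9 added for +S9 runs. Incubated at 30 °C with light read every 5 min for 4 h. Signal/noise = exposed over unexposed light. Highest concentration tested 10 µM.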

[8] = system: Salmonella typhimurium; assay: Genotoxicity in recombinant Salmonella typhimurium TA104 expressing Vibrio fisheri luxabcd genes under transcriptional control of recN2-4 promoter assessed as concentration required to cause DNA damage measured every 5 mins for 4 hrs by vitotox assay in presence of S9 fraction; type: toxicity, organism-based; settings: salmonella enterica subsp. enterica serovar typhimurium, s9, 4 h; procedure, shortened: as §3
[9] = system: Salmonella typhimurium; assay: Toxicity in recombinant Salmonella typhimurium TA104 expressing luxabcd genes under transcriptional control of constitutive pr1 promoter assessed as concentration required to reduce cell viability measured every 5 mins for 4 hrs by vitotox assay in absence of S9 fraction; type: organism-based; settings: salmonella enterica subsp. enterica serovar typhimurium
Procedure, shortened: (§4)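 Cytox strain TA104 pr1 (constitutive promoter driving lux), run alongside the genox strain. Grown in poor LB at 36 °C for 16 h, diluted 125-fold and shaken 1 h, then diluted 10-fold, with or without aroclor-rat S9. Luminescence read at 30 °C every 5 min over 4 h; a drop in light signal indicates reduced viability. Top concentration 10 µM.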

[10] = system: Mycobacterium tuberculosis; assay: Antimycobacterial activity against Mycobacterium tuberculosis H37Rv infected in mouse J774.A1 cells at 1 MOI assessed as intracellular bacterial growth inhibition at 1 uM after 1 hr by luciferase reporter gene assay relative to control; type: functional; settings: J774.A1, 1 h, read-out: GI
[11] = system: Mycobacterium tuberculosis; assay: Antimycobacterial activity against Mycobacterium tuberculosis H37Rv infected in mouse J774.A1 cells at 1 MOI assessed as intracellular bacterial growth inhibition at 10 uM after 1 hr by luciferase reporter gene assay relative to control; type: functional; settings: J774.A1, 1 h, read-out: GI
[12] = system: Mycobacterium tuberculosis; assay: Antimycobacterial activity against Mycobacterium tuberculosis H37Rv ATCC 27294 assessed as growth inhibition at 0.1 uM after 6 days by luciferase reporter gene assay relative to control; type: functional; settings: H37Rv ATCC 27294, 144 h, read-out: GI
Procedure, shortened: (§5)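 Luminescent M. tb H37Rv (hsp60-driven luciferase) in 7H9 + 10% FCS was seeded at 50 000 RLU/mL. Compounds were tested at 10, 1 and 0.1 µM from 10 mM DMSO stocks. After 6 days, luminescence was read with 1% n-decanal. Growth inhibition (%) was expressed against untreated culture, with triplicates.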

[13] = system: Mycobacterium tuberculosis; assay: Antimycobacterial activity against Mycobacterium tuberculosis H37Rv ATCC 27294 assessed as growth inhibition at 1 uM after 6 days by luciferase reporter gene assay relative to control; type: functional; settings: H37Rv ATCC 27294, 144 h, read-out: GI; procedure, shortened: as §5
[14] = system: Mycobacterium tuberculosis; assay: Antimycobacterial activity against Mycobacterium tuberculosis H37Rv ATCC 27294 assessed as growth inhibition after 6 days by luciferase reporter gene assay; type: functional; settings: H37Rv ATCC 27294, 144 h; procedure, shortened: as §1
[15] = Selectivity index, ratio of NI50 for human HepG2/C3A cells to MIC50 for Mycobacterium tuberculosis H37Rv ATCC 27294; type: functional
[16] = system: Mycobacterium ulcerans; assay: Antimycobacterial activity against Mycobacterium ulcerans 1615 assessed as growth inhibition after 6 days by luciferase reporter gene assay; type: functional; settings: Mycobacterium ulcerans, 1615, 144 h
Procedure, shortened: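 M. ulcerans 1615 carrying pSMT1 luciferase reporter plasmid, stock grown as surface pellicle on Sauton medium, cultured at 32 °C. Serial compound dilutions in 7H9 + 10% FCS from 10 mM DMSO stocks, tested in triplicate. Filtered bacteria added at 50 000 RLU/mL. After 6 days, wells collected and washed with PBS, 1% n-decanal in ethanol added, light read over 10 s. MIC50 = concentration giving 50% inhibition versus untreated.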

[17] = Toxicity in recombinant Salmonella typhimurium TA104 expressing luxabcd genes under transcriptional control of constitutive pr1 promoter assessed as concentration required to reduce cell viability measured every 5 mins for 4 hrs by vitotox assay in presence of S9 fraction; type: organism-based; settings: salmonella enterica subsp. enterica serovar typhimurium; read-out: Activity; procedure, shortened: as §4
[18] = system: Mycobacterium tuberculosis; assay: Antimycobacterial activity against Mycobacterium tuberculosis H37Rv ATCC 27294 assessed as growth inhibition at 10 uM after 6 days by luciferase reporter gene assay relative to control; type: functional; settings: H37Rv ATCC 27294, 144 h, read-out: GI; procedure, shortened: as §5

Row | SMILES | inhibition of growth at 0.1 µM [12] | inhibition of growth at 1 µM [13] | inhibition of growth at 10 µM [18] | further results
1 | O=Cc1ccc(OCCCCOc2ccc(C=O)cc2)cc1 | < 10% | 25% | 87% | MIC50 [1]: > 10 µM; viability at 24 h, 60 µM [2]: 86.1%; intracellular bacterial growth inhibition at 0.1 µM [3]: -0.9%; viability at 24 h, 120 µM [4]: 73.2%; MIC50 [5]: > 10 µM; viability at 24 h, 180 µM [6]: 55.7%; Activity [7]: > 10 µM; Activity [8]: > 10 µM; Activity [9]: > 10 µM; percent inhibition of intracellular bacterial growth at 1 µM [10]: 39%; intracellular bacterial growth inhibition at 10 µM [11]: 41.3%; MIC50 [14]: 3.21 µM (≈ 0.958 µg/mL); Selectivity Index [15]: >56.1; MIC50 [16]: > 10 µM; MCC at 4 h [17]: > 10 µM
2 | O=C(O)c1ccc(OCCCCCCOc2ccc(C(=O)O)cc2)cc1 | < 10% | 26% | 39% | –
3 | O=Cc1ccc(OCCCOc2ccc(C=O)cc2)cc1 | < 10% | 35% | 84% | MIC50 [1]: > 10 µM; viability at 24 h, 60 µM [2]: 94.9%; intracellular bacterial growth inhibition at 0.1 µM [3]: -1.2%; viability at 24 h, 120 µM [4]: 94.8%; MIC50 [5]: > 10 µM; viability at 24 h, 180 µM [6]: 77.4%; Activity [7]: > 10 µM; Activity [8]: > 10 µM; Activity [9]: > 10 µM; percent inhibition of intracellular bacterial growth at 1 µM [10]: 29.9%; intracellular bacterial growth inhibition at 10 µM [11]: 42%; MIC50 [14]: 2.65 µM (≈ 0.753 µg/mL); Selectivity Index [15]: >67.9; MIC50 [16]: > 10 µM; MCC at 4 h [17]: > 10 µM
4 | O=C(O)c1ccc(OCCCCOc2ccc(C(=O)O)cc2)cc1 | < 10% | 26% | 27% | –
5 | O=C(O)c1ccc(OCCCCCCCCCOc2ccc(C(=O)O)cc2)cc1 | < 10% | 17% | 17% | –
6 | O=Cc1ccc(OCCCCCCCCCCCCCCOc2ccc(C=O)cc2)cc1 | 30% | 57% | 98% | –
7 | O=C(O)c1ccc(OCCCCCCCCOc2ccc(C(=O)O)cc2)cc1 | < 10% | 29% | 29% | –
8 | O=C(O)c1ccc(OCCCOc2ccc(C(=O)O)cc2)cc1 | < 10% | < 10% | < 10% | –
9 | O=C(O)c1ccc(OCCCCCCCCCCCCOc2ccc(C(=O)O)cc2)cc1 | < 10% | < 10% | < 10% | –
10 | O=[N+]([O-])c1ccc(OCCCCCCCCCCCCOc2ccc([N+](=O)[O-])cc2)cc1 | < 10% | < 10% | 91% | –
11 | O=C(O)c1ccc(OCCCCCCCCCCCOc2ccc(C(=O)O)cc2)cc1 | < 10% | < 10% | 15% | –
12 | O=C(O)c1ccc(OCCCCCOc2ccc(C(=O)O)cc2)cc1 | < 10% | 30% | 27% | –
13 | O=Cc1ccccc1OCCCCCOc1ccccc1C=O | < 10% | 15% | 39% | –
14 | c1ccc(OCCCCCCCCCCCCOc2ccccc2)cc1 | < 10% | < 10% | < 10% | –
15 | O=Cc1ccc(OCCCCCOc2ccc(C=O)cc2)cc1 | < 10% | 39% | 95% | MIC50 [1]: 7.32 µM (≈ 2.29 µg/mL); viability at 24 h, 60 µM [2]: 90.4%; intracellular bacterial growth inhibition at 0.1 µM [3]: 0.2%; viability at 24 h, 120 µM [4]: 72.6%; MIC50 [5]: 8.69 µM (≈ 2.71 µg/mL); viability at 24 h, 180 µM [6]: 45.6%; Activity [7]: > 10 µM; Activity [8]: > 10 µM; Activity [9]: > 10 µM; percent inhibition of intracellular bacterial growth at 1 µM [10]: 38.1%; intracellular bacterial growth inhibition at 10 µM [11]: 46.8%; MIC50 [14]: 1.63 µM (≈ 0.509 µg/mL); Selectivity Index [15]: >110.4; MIC50 [16]: > 10 µM; MCC at 4 h [17]: > 10 µM
16 | O=C(O)c1ccc(OCCCCCCCOc2ccc(C(=O)O)cc2)cc1 | < 10% | 14% | 38% | –
17 | O=C(O)c1ccc(OCCOc2ccc(C(=O)O)cc2)cc1 | < 10% | < 10% | 38% | –
18 | O=Cc1cccc(OCCCCCCCCCCCCOc2cccc(C=O)c2)c1 | < 10% | < 10% | < 10% | –
19 | O=Cc1ccc(OCCOc2ccc(C=O)cc2)cc1 | < 10% | 41% | 90% | MIC50 [1]: > 10 µM; viability at 24 h, 60 µM [2]: 93.6%; intracellular bacterial growth inhibition at 0.1 µM [3]: 0.3%; viability at 24 h, 120 µM [4]: 85%; MIC50 [5]: > 10 µM; viability at 24 h, 180 µM [6]: 70.5%; Activity [7]: > 10 µM; Activity [8]: > 10 µM; Activity [9]: > 10 µM; percent inhibition of intracellular bacterial growth at 1 µM [10]: 32.6%; intracellular bacterial growth inhibition at 10 µM [11]: 39.2%; MIC50 [14]: 2.23 µM (≈ 0.603 µg/mL); Selectivity Index [15]: >80.7; MIC50 [16]: > 10 µM; MCC at 4 h [17]: > 10 µM
20 | CCCCCCCCCCCCOc1ccc(C=O)cc1 | < 10% | < 10% | < 10% | –
21 | O=C(O)c1ccc(OCCCCCCCCCCOc2ccc(C(=O)O)cc2)cc1 | < 10% | < 10% | 40% | –
22 | NNC(=O)c1ccncc1 [ISONIAZID] | 98% | 100% | 100% | MIC50 [1]: < 0.1 µM; intracellular bacterial growth inhibition at 0.1 µM [3]: 37%; MIC50 [5]: < 0.1 µM; percent inhibition of intracellular bacterial growth at 1 µM [10]: 82.3%; intracellular bacterial growth inhibition at 10 µM [11]: 97.7%; MIC50 [14]: < 0.1 µM; MIC50 [16]: 0.39 µM (≈ 0.0535 µg/mL)
23 | O=Cc1ccc(OCC(O)COc2ccc(C=O)cc2)cc1 | < 10% | < 10% | 60% | –
24 | O=C(O)c1ccc(OCOc2ccc(C(=O)O)cc2)cc1 | < 10% | < 10% | 40% | –
25 | O=Cc1cccc(OCCCCCOc2cccc(C=O)c2)c1 | < 10% | < 10% | 97% | –
26 | O=Cc1ccc(OCCOCCOc2ccc(C=O)cc2)cc1 | < 10% | 12% | 70% | –
